# TCR-CD3 inh – inhibitors of human TCR-CD3 interaction, primary screen, biochemical, fluorescence, TAMRA-labeled TCR probe | AID 651800, 2012 | T-cell receptor (TCR) | actives 0.37% (n = 360,000) | inhibition, % at 9.4 µM; in the data active means inhibition above about 19%;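 further: recombinant mutant TCR 2C K166C tagged with TAMRA read by polarization; 0% = receptor in buffer alone and 100% = receptor with positive control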
# SIAE inh – human SIAE inhibitors, primary screen, biochemical, fluorescence polarization, FP-Rh probe, 1536-well HTS | SIAE FP-Rh probe binding | AID 1053197, 2014 | actives 0.69% (n = 370,000) | inhibition, % at 9.66 µM | Sialate O-acetylesterase (Homo sapiens), Q9HAT2;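 active means inhibition above a cutoff: mean of compounds within the control limits plus 3 SD of those, cut at about 17% in these data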;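 further: 0% = plate median of compound wells and 100% = probe without SIAE protein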
# HTRA1 inh – HTRA1 serine protease inhibitors, primary screen, biochemical, fluorescence polarization, HTS; Q92743; recombinant HTRA1, FP-rhodamine activity-based probe; inhibition, % at 5.96 µM; actives 0.5% (n = 340,000); AID 504803, 2011; in the data active means inhibition above about 36%;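 further: 0% = enzyme with DMSO and 100% = wells lacking enzyme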
# DAGLB inh – DAGLB lipase inhibitors, primary screen, biochemical, fluorescence, HTS | Diacylglycerol lipase-beta (Homo sapiens), Q8NCG7 | HEK293T DAGLB membrane lysate, EnzChek fluorogenic substrate | inhibition, % at 5.17 µM | actives 0.059% (n = 340,000) | AID 504411, 2011; in the data active means inhibition above about 34%;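 further: 0% = enzyme with vehicle and 100% = wells lacking enzyme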
# mABHD4 FP – ABHD4 inhibitors, primary screen, biochemical, fluorescence polarization, mouse; AID 720543, 2013; purified mABHD4, FP-Rh probe fluorescence polarization; inhibition, % at 8.92 µM; (Lyso)-N-acylphosphatidylethanolamine lipase (Mus musculus), Q8VD66; actives 0.54% (n = 370,000);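 active means inhibition exceeding the mean over every tested compound plus 3 SD, cut at about 30% in these data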;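 further: 0% = plate median of compound wells and 100% = S159A mutant with DMSO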
#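 Assay system: mABHD4 protein; medium: HEPES pH 7.0, NaCl, Pluronic buffer; dosing: 8.92 µM, single dose; schedule: 45 min + 60 min at 25 °C; signal: FP readout, ex 525 nm / em 598 nm; read-out: normalized percent inhibition of probe labeling; repeats: single replicate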
# SIAE inh conf – human SIAE inhibitors, retest, confirmation, biochemical, fluorescence polarization, FP-Rh probe, triplicate; actives 13% (n = 2,300); shares compounds with SIAE inh; SIAE FP-Rh activity-based probe; inhibition, % at 9.66 µM; AID 1117263, 2014;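 active means mean inhibition of the replicates above the hit cutoff set in the primary screen, cut at about 17% in these data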;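 further: 0% = SIAE with DMSO and probe and 100% = probe without SIAE; inhibitors lower polarization as more probe stays unbound to SIAE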
# Starred values were filed as active, the others as inactive; . = no result given. The list is not random: actives were taken first. Their share in the collection is about 1.5%.
SMILES,TCR-CD3 inh,SIAE inh,HTRA1 inh,DAGLB inh,mABHD4 FP,SIAE inh conf
CCN1CCOC(c2ccccc2)C1 (stereo not drawn),1,-1,0,-3,-3,.
CC(C)CCOP(N)(=O)Oc1ccccc1 (stereo not drawn),2,4,1,-2,4,.
Cc1cc(N2CCNC[C@H]2C)ccc1N1CCN[C@H](C)C1,2,-1,.,.,-6,.
Cc1ccccc1-c1ccc2c(c1)C1c3c(-c4ccccc4)nnn3-c3ccccc3C(=O)N1CC2 (stereo not drawn),0,-10,.,.,2,.
NP(=O)(OCCCc1ccccc1)Oc1ccccc1Cl (stereo not drawn),8,57*,11,7,2,54*
COc1cc2c3c(c1OC)-c1cc(O)ccc1CC3NCC2 (stereo not drawn),9,6,6,-1,3,.
CC(C)CCOP(N)(=O)Oc1ccccc1Cl (stereo not drawn),-4,39*,2,8,2,30*
CNC(=O)O/N=C/c1nn(C(=O)C(C)(C)C)cc1Br,-4,17*,22,-1,0,2
COc1cc2c(cc1OC)-c1c(OC)c(OC)cc3c1[C@H](C2)[N+](C)(C)CC3,-3,18*,-3,-1,2,3
C=CCNC(=S)N1Cc2cc(Br)ccc2-n2nncc2C1,-7,0,.,.,-2,.
